Assay results reported in ChEMBL document CHEMBL1137218, “Long hydrocarbon chain ether diols and ether diacids that favorably alter lipid disorders in vivo” (J Med Chem, 2004).

Tests used:
Format in all cases: functional
Rattus norvegicus [1] = assay: Blood glucose levels in female obese rats two weeks post treatment at 3 mg/kg oral dose; pretreatment value = 117 mg/dL
Rattus norvegicus [2] = assay: Serum HDL cholesterol levels in female obese rats one week post treatment at 3 mg/kg oral dose; pretreatment value = 59 mg/dL
Rattus norvegicus [3] = assay: Serum Triglyceride levels in female obese rats one week post treatment at 100 mg/kg oral dose; pretreatment value = 746 mg/dL
Rattus norvegicus [4] = assay: Serum Triglyceride levels in female obese rats one week post treatment at 30 mg/kg oral dose; pretreatment value = 1240 mg/dL
Rattus norvegicus [5] = assay: Serum NEFA levels in female obese rats two weeks post treatment at 100 mg/kg oral dose; pretreatment value = 1.1 mg/dL
Rattus norvegicus [6] = assay: Blood glucose levels in female obese rats one week post treatment at 30 mg/kg oral dose; pretreatment value = 109 mg/dL
Rattus norvegicus [7] = assay: Serum Triglyceride levels in female obese rats two weeks post treatment at 3 mg/kg oral dose; pretreatment value = 769 mg/dL
Rattus norvegicus [8] = assay: Serum Triglyceride levels in female obese rats two weeks post treatment at 100 mg/kg oral dose; pretreatment value = 746 mg/dL
Rattus norvegicus [9] = assay: Serum Triglyceride levels in female obese rats two weeks post treatment at 30 mg/kg oral dose; pretreatment value = 1240 mg/dL
Rattus norvegicus [10] = assay: Serum HDL cholesterol levels in female obese rats one week post treatment at 100 mg/kg oral dose; pretreatment value = 59 mg/dL
Rattus norvegicus [11] = assay: Serum HDL cholesterol levels in female obese rats two weeks post treatment at 30 mg/kg oral dose; pretreatment value = 42 mg/dL
Rattus norvegicus [12] = assay: Blood glucose levels in female obese rats two weeks post treatment at 10 mg/kg oral dose; pretreatment value = 112 mg/dL
Rattus norvegicus [13] = assay: Blood glucose levels in female obese rats two weeks post treatment at 30 mg/kg oral dose; pretreatment value = 109 mg/dL
Rattus norvegicus [14] = assay: Serum HDL cholesterol levels in female obese rats two weeks post treatment at 100 mg/kg oral dose; pretreatment value = 59 mg/dL
Rattus norvegicus [15] = assay: Insulin levels in female obese rats two weeks post treatment at 30 mg/kg oral dose; pretreatment value = 9.3 ng/mL
Rattus norvegicus [16] = assay: Serum NEFA levels in female obese rats one week post treatment at 30 mg/kg oral dose; pretreatment value = 1.3 mg/dL
Rattus norvegicus [17] = assay: Serum NEFA levels in female obese rats two weeks post treatment at 3 mg/kg oral dose; pretreatment value = 1.2 mg/dL
Rattus norvegicus [18] = assay: Insulin levels in female obese rats one week post treatment at 3 mg/kg oral dose; pretreatment value = 12.9 ng/mL
Rattus norvegicus [19] = assay: Insulin levels in female obese rats one week post treatment at 10 mg/kg oral dose; pretreatment value = 8.2 ng/mLL
Rattus norvegicus [20] = assay: Serum NEFA levels in female obese rats two weeks post treatment at 10 mg/kg oral dose; pretreatment value = 1.2 mg/dL
Rattus norvegicus [21] = assay: Blood glucose levels in female obese rats one week post treatment at 3 mg/kg oral dose; pretreatment value = 117 mg/dL
Rattus norvegicus [22] = assay: Serum Non-HDL cholesterol levels in female obese rats one week post treatment at 10 mg/kg oral dose; pretreatment value = 25 mg/dL
In short: (§1)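 Female obese Zucker fatty rats (10–12 weeks, 400–500 g), once-daily oral gavage in 20% EtOH/80% PEG-200 (v/v) for up to 14 days. Serum drawn after a 6 h fast, pre-dose and at days 7 and 14. Non-HDL cholesterol is serum total cholesterol times the percent area of the non-HDL peaks in a Superose 6HR gel-filtration profile with on-line cholesterol detection. n = 4 per dose.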

Rattus norvegicus [23] = assay: Serum Non-HDL cholesterol levels in female obese rats two weeks post treatment at 10 mg/kg oral dose; pretreatment value = 25 mg/dL; in short: as §1
Rattus norvegicus [24] = assay: Serum Triglyceride levels in female obese rats one week post treatment at 10 mg/kg oral dose; pretreatment value = 1185 mg/dL
Rattus norvegicus [25] = assay: Serum Triglyceride levels in female obese rats one week post treatment at 30 mg/kg oral dose; pretreatment value = 1004 mg/dL
Rattus norvegicus [26] = assay: Serum Triglyceride levels in female obese rats two weeks post treatment at 3 mg/kg oral dose; pretreatment value = 1111 mg/dL
Rattus norvegicus [27] = assay: Serum NEFA levels in female obese rats two weeks post treatment at 100 mg/kg oral dose; pretreatment value = 1.2 mg/dL
Rattus norvegicus [28] = assay: Blood glucose levels in female obese rats one week post treatment at 30 mg/kg oral dose; pretreatment value = 106 mg/dL
Rattus norvegicus [29] = assay: Serum HDL cholesterol levels in female obese rats one week post treatment at 30 mg/kg oral dose; pretreatment value = 49 mg/dL
Rattus norvegicus [30] = assay: Serum HDL cholesterol levels in female obese rats two weeks post treatment at 10 mg/kg oral dose; pretreatment value = 61 mg/dL
Rattus norvegicus [31] = assay: Serum Triglyceride levels in female obese rats two weeks post treatment at 100 mg/kg oral dose; pretreatment value = 1068 mg/dL
Rattus norvegicus [32] = assay: Blood glucose levels in female obese rats two weeks post treatment at 10 mg/kg oral dose; pretreatment value = 110 mg/dL
Rattus norvegicus [33] = assay: Insulin levels in female obese rats two weeks post treatment at 3 mg/kg oral dose; pretreatment value = 13.3 ng/mL
Rattus norvegicus [34] = assay: Serum NEFA levels in female obese rats one week post treatment at 3 mg/kg oral dose; pretreatment value = 1.1 mg/dL
Rattus norvegicus [35] = assay: Serum NEFA levels in female obese rats one week post treatment at 10 mg/kg oral dose; pretreatment value = 1.4 mg/dL
Rattus norvegicus [36] = assay: Serum NEFA levels in female obese rats two weeks post treatment at 3 mg/kg oral dose; pretreatment value = 1.1 mg/dL
Rattus norvegicus [37] = assay: Serum NEFA levels in female obese rats one week post treatment at 100 mg/kg oral dose; pretreatment value = 1.2 mg/dL
Rattus norvegicus [38] = assay: Insulin levels in female obese rats one week post treatment at 3 mg/kg oral dose; pretreatment value = 13.3 ng/mL
Rattus norvegicus [39] = assay: Insulin levels in female obese rats one week post treatment at 10 mg/kg oral dose; pretreatment value = 8.8 […]
Rattus norvegicus [40] = assay: Serum NEFA levels in female obese rats two weeks post treatment at 30 mg/kg oral dose; pretreatment value = 1.2 mg/dL
Rattus norvegicus [41] = assay: Insulin levels in female obese rats one week post treatment at 30 mg/kg oral dose; pretreatment value = 9 ng/mL
Rattus norvegicus [42] = assay: Serum HDL cholesterol levels in female obese rats one week post treatment at 10 mg/kg oral dose; pretreatment value = 61 mg/dL
Rattus norvegicus [43] = assay: Serum Non-HDL cholesterol levels in female obese rats one week post treatment at 3 mg/kg oral dose; pretreatment value = 29 mg/dL; in short: as §1
Rattus norvegicus [44] = assay: Insulin levels in female obese rats two weeks post treatment at 100 mg/kg oral dose; pretreatment value = 8.6 ng/mL
Rattus norvegicus [45] = assay: Blood glucose levels in female obese rats one week post treatment at 10 mg/kg oral dose; pretreatment value = 110 mg/dL

CC(C)(CO)CCCCOCCCCC(C)(C)CO gave an Activity (Rattus norvegicus [1]) of 119 mg/dL, an Activity (Rattus norvegicus [2]) of 70 mg/dL and an Activity (Rattus norvegicus [3]) of 174 mg/dL. The Activity (Rattus norvegicus [4]) was 271 mg/dL, the Activity (Rattus norvegicus [5]) was 0.83 mg/dL and the Activity (Rattus norvegicus [6]) was 140 mg/dL. The Activity (Rattus norvegicus [7]) was 934 mg/dL, the Activity (Rattus norvegicus [8]) was 219 mg/dL and the Activity (Rattus norvegicus [9]) was 324 mg/dL. It also gave an Activity (Rattus norvegicus [10]) of 192 mg/dL, an Activity (Rattus norvegicus [11]) of 222 mg/dL and an Activity (Rattus norvegicus [12]) of 117 mg/dL. The Activity (Rattus norvegicus [13]) was 123 mg/dL, the Activity (Rattus norvegicus [14]) was 263 mg/dL and the Activity (Rattus norvegicus [15]) was 17.4 ng/mL. The Activity (Rattus norvegicus [16]) was 0.76 mg/dL, the Activity (Rattus norvegicus [17]) was 1.5 mg/dL and the Activity (Rattus norvegicus [18]) was 15.1 ng/mL. It also gave an Activity (Rattus norvegicus [19]) of 8.9 ng/mL, an Activity (Rattus norvegicus [20]) of 1.1 mg/dL and an Activity (Rattus norvegicus [21]) of 114 mg/dL. The Activity (Rattus norvegicus [22]) was 30 mg/dL and the Activity (Rattus norvegicus [23]) was 43 mg/dL.

CC(C)(CO)CCCCCOCCCCCC(C)(C)CO was tested, and the Activity (Rattus norvegicus [24]) was 1159 mg/dL, the Activity (Rattus norvegicus [25]) was 191 mg/dL and the Activity (Rattus norvegicus [26]) was 1116 mg/dL. It also gave an Activity (Rattus norvegicus [27]) of 0.7 mg/dL, an Activity (Rattus norvegicus [28]) of 113 mg/dL and an Activity (Rattus norvegicus [29]) of 128 mg/dL. For the same compound, the Activity (Rattus norvegicus [30]) was 110 mg/dL, the Activity (Rattus norvegicus [31]) was 167 mg/dL and the Activity (Rattus norvegicus [32]) was 119 mg/dL. The Activity (Rattus norvegicus [33]) was 11.4 ng/mL, the Activity (Rattus norvegicus [34]) was 1.3 mg/dL and the Activity (Rattus norvegicus [35]) was 1.3 mg/dL. The Activity (Rattus norvegicus [36]) was 1.5 mg/dL, the Activity (Rattus norvegicus [37]) was 1.2 mg/dL and the Activity (Rattus norvegicus [38]) was 12.2 ng/mL. The Activity (Rattus norvegicus [39]) was 14.8 ng/mL, the Activity (Rattus norvegicus [40]) was 0.82 mg/dL and the Activity (Rattus norvegicus [41]) was 12.4 ng/mL. The Activity (Rattus norvegicus [42]) was 92 mg/dL, the Activity (Rattus norvegicus [43]) was 26 mg/dL and the Activity (Rattus norvegicus [44]) was 4.4 ng/mL. For the same compound, the Activity (Rattus norvegicus [45]) was 100 mg/dL.
